Experimental data as given in ChEMBL document CHEMBL3259728, “Design, synthesis and biological evaluation of some novel substituted quinazolines as antitumor agents” (2014).

How the values were obtained:
Format in all cases: functional
[1] = tested on: SNB-19; experiment: Growth inhibition of human SNB19 cells assessed as cell growth at 10^-4 M after 48 hrs by SRB assay; conditions: SNB-19, 48 h, read-out: Activity
[2] = Growth inhibition of human HCT15 cells assessed as cell growth at 10^-4 M after 48 hrs by SRB assay; conditions: HCT-15, 48 h, read-out: Activity
[3] = tested on: CCRF-CEM; experiment: Growth inhibition of human CCRF-CEM cells assessed as cell growth at 10^-4 M after 48 hrs by SRB assay; conditions: read-out: Activity
Method in brief: (§1)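 Five-dose NCI panel protocol. Each dose (10^-4 to 10^-8 M, 10-fold steps) was given as 48 h continuous exposure, and protein was measured by SRB staining. Percentage growth at each level is [(Ti−Tz)/(C−Tz)]×100, where Tz is time-zero absorbance and C is untreated control.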

[4] = Growth inhibition of human UACC257 cells assessed as cell growth at 10^-8 M after 48 hrs by SRB assay; conditions: UACC-257, 48 h, read-out: Activity
[5] = tested on: HCT-116; experiment: Growth inhibition of human HCT116 cells assessed as cell growth at 10^-8 M after 48 hrs by SRB assay; conditions: HCT-116, 48 h, read-out: Activity
[6] = tested on: NCI-H460; experiment: Growth inhibition of human NCI-H460 cells assessed as cell growth at 10^-8 M after 48 hrs by SRB assay; conditions: NCI-H460, 48 h, read-out: Activity
[7] = tested on: PC-3; experiment: Growth inhibition of human PC3 cells assessed as cell growth at 10^-5 M after 48 hrs by SRB assay; conditions: PC-3, 48 h, read-out: Activity
[8] = tested on: ACHN; experiment: Growth inhibition of human ACHN cells assessed as cell growth at 10^-5 M after 48 hrs by SRB assay; conditions: read-out: Activity; method in brief: as §1
[9] = tested on: A498; experiment: Growth inhibition of human A498 cells assessed as cell growth at 10^-5 M after 48 hrs by SRB assay; conditions: A498, 48 h, read-out: Activity; method in brief: as §1
[10] = tested on: U-251; experiment: Growth inhibition of human U251 cells assessed as cell growth at 10^-5 M after 48 hrs by SRB assay; conditions: U-251, 48 h, read-out: Activity
[11] = tested on: SNB-19; experiment: Growth inhibition of human SNB19 cells assessed as cell growth at 10^-5 M after 48 hrs by SRB assay; conditions: SNB-19, 48 h, read-out: Activity
[12] = tested on: T47D; experiment: Growth inhibition of human T47D cells assessed as cell growth at 10^-6 M after 48 hrs by SRB assay; conditions: read-out: Activity
[13] = Growth inhibition of human BT549 cells assessed as cell growth at 10^-6 M after 48 hrs by SRB assay; conditions: BT-549, 48 h, read-out: Activity; method in brief: as §1
[14] = tested on: SNB-75; experiment: Growth inhibition of human SNB75 cells assessed as cell growth at 10^-6 M after 48 hrs by SRB assay; conditions: SNB-75, 48 h, read-out: Activity
[15] = tested on: Malme-3M; experiment: Growth inhibition of human MALME-3M cells assessed as cell growth at 10^-4 M after 48 hrs by SRB assay; conditions: read-out: Activity
[16] = tested on: SN12C; experiment: Growth inhibition of human SN12C cells assessed as cell growth at 10^-5 M after 48 hrs by SRB assay; conditions: read-out: Activity
[17] = tested on: NCI-H23; experiment: Growth inhibition of human NCI-H23 cells assessed as cell growth at 10^-5 M after 48 hrs by SRB assay; conditions: NCI-H23, 48 h, read-out: Activity
[18] = tested on: DU-145; experiment: Growth inhibition of human DU145 cells assessed as cell growth at 10^-7 M after 48 hrs by SRB assay; conditions: DU-145, 48 h, read-out: Activity
[19] = tested on: A498; experiment: Cytotoxicity against human A498 cells after 48 hrs by SRB assay; conditions: A498, 48 h
Method in brief: (§2)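 NCI 60-cell-line panel of human tumour lines from nine cancer types. Continuous 48 h exposure at five 10-fold dilutions from 10^-4 to 10^-8 M, with 5-FU as positive control. SRB protein stain read spectrophotometrically at time zero, untreated control and each concentration. GI50, TGI and LC50 were derived from the [(Ti−Tz)/(C−Tz)]×100 growth relations, and out-of-range values are given as > or < the tested limits.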

[20] = tested on: SK-OV-3; experiment: Cytotoxicity against human SKOV3 cells after 48 hrs by SRB assay; conditions: SK-OV-3, 48 h; method in brief: as §2
[21] = tested on: SF-295; experiment: Cytotoxicity against human SF295 cells after 48 hrs by SRB assay; conditions: SF-295, 48 h; method in brief: as §2
[22] = Growth inhibition of human EKVX cells assessed as cell growth at 10^-8 M after 48 hrs by SRB assay; conditions: read-out: Activity
[23] = tested on: HOP-62; experiment: Growth inhibition of human HOP62 cells assessed as cell growth at 10^-6 M after 48 hrs by SRB assay; conditions: HOP-62, 48 h, read-out: Activity
[24] = tested on: MDA-MB-468; experiment: Cytotoxicity against human MDA-MB-468 cells after 48 hrs by SRB assay; conditions: MDA-MB-468, 48 h; method in brief: as §2
[25] = tested on: K562; experiment: Growth inhibition of human K562 cells assessed as cell growth at 10^-6 M after 48 hrs by SRB assay; conditions: K562, 48 h, read-out: Activity
[26] = Growth inhibition of human MOLT4 cells assessed as cell growth at 10^-7 M after 48 hrs by SRB assay; conditions: MOLT-4, 48 h, read-out: Activity
[27] = tested on: T47D; experiment: Growth inhibition of human T47D cells assessed as cell growth at 10^-8 M after 48 hrs by SRB assay; conditions: read-out: Activity
[28] = tested on: NCI-H460; experiment: Cytotoxicity against human NCI-H460 cells after 48 hrs by SRB assay; conditions: NCI-H460, 48 h; method in brief: as §2
[29] = tested on: SN12C; experiment: Growth inhibition of human SN12C cells assessed as cell growth at 10^-4 M after 48 hrs by SRB assay; conditions: read-out: Activity
[30] = read-out: LC50 (the source's name)
[31] = read-out: pLC50 (the source's name) (converted)

With `Cc1ccc(-c2nc3ccc(Cl)cc3c(=O)n2/N=C/c2ccccc2)cc1` the growth at 100 µM [1] was 10%, the growth at 100 µM [2] was 69% and the growth at 100 µM [3] was 57%. It also gave a growth at 0.01 µM [4] of 100%, a growth at 0.01 µM [5] of 100% and a growth at 0.01 µM [6] of 100%. For the same compound, the growth at 10 µM [7] was 66%, the growth at 10 µM [8] was 10% and the growth at 10 µM [9] was 40%. The growth at 10 µM [10] was 32%, the growth at 10 µM [11] was 34% and the growth at 1 µM [12] was 100%. It also gave a growth at 1 µM [13] of 103%, a growth at 1 µM [14] of 64% and a growth at 100 µM [15] of 42%. The growth at 10 µM [16] was 51%, the growth at 10 µM [17] was 65% and the growth at 0.1 µM [18] was 98%. For the same compound, the GI50 ([19]; read-out: GI50) was 5.91 µM, the CC50 [19, 30] was over 100 µM and the TGI ([19]; read-out: TGI) was over 100 µM. It also gave a GI50 ([19]; read-out: pGI50 (converted)) of 5.89 µM, a CC50 [19, 31] of over 100 µM and a TGI ([19]; read-out: pTGI) of over 100 µM. It also gave a GI50 ([20]; read-out: GI50) of 2.89 µM, a CC50 [20, 30] of over 100 µM and a TGI ([20]; read-out: TGI) of 9.9 µM. It also gave a GI50 ([20]; read-out: pGI50 (converted)) of 2.88 µM, a CC50 [20, 31] of over 100 µM and a TGI ([20]; read-out: pTGI (converted)) of 10 µM. It also gave a GI50 ([21]; read-out: GI50) of 4.73 µM, a CC50 [21, 30] of over 100 µM and a TGI ([21]; read-out: TGI) of over 100 µM. For the same compound, the GI50 ([21]; read-out: pGI50 (converted)) was 4.79 µM, the CC50 [21, 31] was over 100 µM and the TGI ([21]; read-out: pTGI) was over 100 µM. The growth at 0.01 µM [22] was 92%, the growth at 1 µM [23] was 86% and the GI50 ([24]; read-out: GI50) was 57.6 µM. For the same compound, the LC50 ([24]; read-out: LC50) was over 100 µM, the TGI ([24]; read-out: TGI) was over 100 µM and the GI50 ([24]; read-out: pGI50 (converted)) was 57.5 µM. It also gave an LC50 ([24]; read-out: pLC50 (converted)) of over 100 µM, a TGI ([24]; read-out: pTGI) of over 100 µM and a growth at 1 µM [25] of 92%. It also gave a growth at 0.1 µM [26] of 96%, a growth at 0.01 µM [27] of 89% and a GI50 ([28]; read-out: GI50) of 3.68 µM. The CC50 [28, 30] was over 100 µM, the TGI ([28]; read-out: TGI) was over 100 µM and the GI50 ([28]; read-out: pGI50 (converted)) was 3.72 µM. The CC50 [28, 31] was over 100 µM, the TGI ([28]; read-out: pTGI) was over 100 µM and the growth at 100 µM [29] was 42%.
